This is an account of results in ChEMBL document CHEMBL1649302, “New small-molecule inhibitor class targeting human immunodeficiency virus type 1 virion maturation” (Antimicrob Agents Chemother, 2009).

Experiment [1] relates to Human immunodeficiency virus 1. Kind of experiment: Antiviral activity against HIV1 harboring spacer peptide A1V mutant protein infected in human HeLa cells assessed as decrease in viral infection after […] by beta-galactosidase reporter gene assay. Type of experiment: functional, organism-based. The settings on record: Human immunodeficiency virus 1, HeLa. In outline: (§1)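 MT-2 cells were infected for 2 h with wild-type NL4-3 or recombinant NL4-3 carrying CA I201V or SP1 A1V. They were then cocultured with HeLa CD4 LTR/beta-Gal indicator cells in serially diluted compound. Beta-gal reporter was read after 4 days. EC50s are means ± SD of 3–6 experiments. Fold change is mutant EC50 divided by wild-type EC50.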
(In a reporter assay the amount or activity of a reporter protein is the signal.)

Experiment [2] concerns Human immunodeficiency virus 1. Briefly: Selectivity ratio of EC50 for HIV1 harboring capsid I201V mutant protein infected in human HeLa cells to EC50 for wild type HIV1 infected in human HeLa cells. The class given is functional. In a few lines: as §1
For experiment [3], the system named is Human immunodeficiency virus 1. Kind of experiment: Antiviral activity against wild type HIV1 infected in human HeLa cells assessed as decrease in viral infection after 72 hrs by beta-galactosidase reporter gene assay. Type of experiment: functional, organism-based. The settings on record: Human immunodeficiency virus 1, HeLa. In a few lines:
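HeLa CD4 LTR/β-Gal cells (1 × 10⁴/well, DMEM + 10% FBS) were pretreated with half-log compound dilutions. They were then infected at MOI 0.03 with single-cycle NL4-3 ΔEnv reporter virus pseudotyped with envelope from HEK 293 cotransfection. EC50 was the concentration halving β-galactosidase activity versus infected untreated cells. Values are mean ± SD or representative of three experiments.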

Experiment [4] concerns Human immunodeficiency virus 1. Kind of experiment: Selectivity ratio of EC50 for HIV1 harboring spacer peptide A1V mutant protein infected in human HeLa cells to EC50 for wild type HIV1 infected in human HeLa cells. Type of experiment: functional. In outline: as §1
Experiment [5] deals with Human immunodeficiency virus 1. Kind of experiment: Antiviral activity against HIV1 harboring capsid I201V mutant protein infected in human HeLa cells assessed as decrease in viral infection after 72 hrs by beta-galactosidase reporter gene assay. Type of experiment: functional, organism-based. The settings on record: Human immunodeficiency virus 1, HeLa.
The test system of experiment [6] is Human immunodeficiency virus 1. Kind of experiment: Antiviral activity against HIV1 NL4-3 infected in HEK293 cells assessed as decrease in virus production at 2 times EC90 after 72 hrs by beta-galactosidase reporter gene assay. Type of experiment: functional.
The subject of experiment [7] is Human immunodeficiency virus 1. Kind of experiment: Antiviral activity against HIV1 NL4-3 infected in human HeLa cells assessed as decrease in single-cycle viral infection after 72 hrs by beta-galactosidase reporter gene assay. The class given is functional, organism-based. The settings on record: Human immunodeficiency virus 1, NL4-3, HeLa. In outline:
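HeLa CD4 LTR/beta-Gal cells (1 × 10⁴/well, DMEM + 10% FBS) were pre-dosed with half-log compound dilutions. They were infected at MOI 0.03 with single-cycle NL4-3 reporter virus made by cotransfecting HEK 293 cells with pNL4-3deltaEnv and an NL4-3 envelope vector. EC50 is from beta-gal reporter activity relative to infected untreated cells, across three experiments.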

Some results are limits rather than exact numbers.

Broadly, the EC50 is the concentration needed to bring the measured effect to its halfway point.

As to `C=C(C)[C@@H]1CC[C@]2(C(=O)O)CC[C@]3(C)[C@H](CC[C@@H]4[C@@]5(C)CC[C@H](OC(=O)CC(C)(C)C(=O)O)C(C)(C)[C@@H]5CC[C@]43C)[C@@H]12` [BEVIRIMAT], the values for the EC50 in experiment [1], in experiment [3] and in experiment [5] were over 1000 nM, 9 nM and 290 nM, respectively. Also, the “Ratio EC50” value is listed as 32 in experiment [2] and over 111 in experiment [4].
As to `Cc1c(O)cccc1C(=O)N[C@@H](CSc1ccccc1)[C@H](O)CN1C[C@H]2CCCC[C@H]2C[C@H]1C(=O)NC(C)(C)C` [NELFINAVIR], the EC50 in experiment [1] was 38 nM; in experiment [3] it was 16 nM; in experiment [5], 13 nM; in experiment [7] it was over 1000 nM. Moreover, the “inhibition (INH)” value in experiment [6] is on record as 76%. Also, the “Ratio EC50” value in experiment [2] amounted to 1; in experiment [4], 2.
Regarding `O=C1Nc2ccc(Cl)cc2[C@@](C#CC2CC2)(C(F)(F)F)O1` [EFAVIRENZ], the concentration for a half-maximal effect (EC50) in experiment [1] amounted to 1 nM; in experiment [5] it was 0.6 nM. Further, the “inhibition (INH)” value in experiment [6] amounted to 24%.
